Entries after “also recorded” stand apart in the source; their conditions may differ. Where a SMILES comes first, the peptide text is derived from it. Where no end group is shown, it is not given here. The star is where a group is joined. X1 = O=C(O)CN1CCN(CC(=O)O)CCN(CC(O)Cn2cc(CCCC(=O)*)nn2)CCN(CC(=O)O)CC1; PEG2 = NCCOCCOCCC(=O)O
Key:
[1] = tested on: EDB-FN in PC3 tumor sections; test: Confocal fluorescence of PC3 tumor sections; parameters: species or system mouse; conditions: confocal microscopy
[2] = tested on: non-cancerous tissue; conditions: cited from earlier work
[3] = tested on: PC3 prostate tumor xenografts (EDB-FN); test: Contrast enhanced T1-weighted MRI, PC3 tumor xenografts; type: in vivo, mouse (male athymic nude); conditions: for tumor differentiation: CNR/enhancement in PC3 vs LNCaP tumors: PC3 compared with LNCaP tumors, during 30 min after injection; for signal/contrast enhancement: T1-weighted MRI, up to 30 min post-injection; for contrast-to-noise ratio (CNR), range: first 30 min post-injection, i.v. (ZD2-Gd(HP-DO3A) 0.1 mmol/kg), ZD2-Gd(HP-DO3A) vs ProHance P < 0.05 at all time points
[4] = tested on: high-grade human prostate tumor; conditions: cited from earlier work
[5] = tested on: low-grade tumor; conditions: cited from earlier work
[6] = tested on: LNCaP prostate tumor xenografts (EDB-FN); test: Contrast enhanced T1-weighted MRI, LNCaP tumor xenografts; type: in vivo, mouse (male athymic nude); conditions: for signal/contrast enhancement: T1-weighted MRI, up to 30 min post-injection; for contrast-to-noise ratio (CNR), range: first 30 min post-injection, i.v., 7T
[7] = tested on: other organs and normal tissues; test: Contrast enhanced T1-weighted MRI, other organs and normal tissues; type: in vivo, mouse (male athymic nude); conditions: i.v.
[8] = r1 relaxivity in PC3 tumor lysates; type: physicochemical; conditions: T1 mapping phantom
[9] = In vitro chelate stability / transmetallation in PBS with Cu2+, Ca2+, Zn2+; type: physicochemical
[10] = tested on: LNCaP tumors; test: Quantitative T1 mapping, LNCaP tumors; type: in vivo, mouse (male athymic nude); conditions: 30 min after injection
[11] = target: EDB protein (Homo sapiens, UniProt P02751); test: SPR binding to immobilized EDB protein; conditions: second (blue) trend line
EDB protein, sequence (P02751 1271-1359 limits assumed): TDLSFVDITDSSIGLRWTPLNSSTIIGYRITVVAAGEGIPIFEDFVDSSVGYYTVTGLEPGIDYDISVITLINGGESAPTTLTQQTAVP

[12] = tested on: PC3 tumors; test: Quantitative T1 mapping, PC3 tumors; type: in vivo, mouse (male athymic nude); conditions: 30 min after injection
[13] = In vivo transmetallation and urinary excretion
[14] = T1 relaxivity at 7T in PBS; type: physicochemical; conditions: phantom, 3.12 - 50 μM
In short: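 Multi-compartment phantom of the test compound in PBS at 50, 25, 12.5, 6.25 and 3.12 μM, imaged on a horizontal 7T scanner. T1 maps came from an accelerated multi-slice method combining a saturation-recovery Look-Locker sequence with spiral k-space sampling. r1 was taken from the slope of 1/T1 plotted against concentration.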

[15] = Gd biodistribution / tissue retention; conditions: 1 week after injection, ICP-OES
[16] = tested on: PC3 and LNCaP tumors; conditions: after T1 mapping, about 30 min post-injection; n = 4

Compound: TVRTSAD [ZD2]
- colocalization with EDB-FN [1]: colocalize with the EDB-FN fibril network
- binding in non-cancerous tissue [2]: non-binding
- reduction of PC3 tumor enhancement by competition ([3]; co-injection of excess free ZD2 peptide 0.5 mmol/kg with ZD2-Gd(HP-DO3A) 0.1 mmol/kg, PC3 tumors, n=3): significantly reduced signal enhancement and CNR; also recorded: blocked the binding of the targeted agent and reduced tumor enhancement in the PC3 tumors
- binding to high-grade human prostate tumor [4]: strong specific binding
- binding to low-grade tumor [5]: low binding

Compound: Cys-Arg-Glu-Lys-Ala [CREKA-Gd(HP-DO3A), reference compound]
- signal/contrast enhancement ([6]; LNCaP tumors): significant contrast enhancement in the periphery
- tumor differentiation: CNR/enhancement in PC3 vs LNCaP tumors [3]: no significant difference
- signal/contrast enhancement ([3]; PC3 tumors): significant contrast enhancement in the periphery

Compound: CC(O)CN1CCN(CC(=O)[O-])CCN(CC(=O)[O-])CCN(CC(=O)[O-])CC1.[Gd+3] (centres unmarked) [ProHance, gadoteridol, reference compound]
- signal/contrast enhancement ([6]; LNCaP tumors): modest contrast enhancement
- contrast-to-noise ratio (CNR), range ([6]; LNCaP tumors, n=5): 7~10
- contrast enhancement in other organs and normal tissues [7]: did not produce significant contrast enhancement
- r1 relaxivity [8]: 3.17 mM⁻¹ s⁻¹
- tumor differentiation: CNR/enhancement in PC3 vs LNCaP tumors [3]: not significantly different
- signal/contrast enhancement ([3]; PC3 tumors): modest contrast enhancement
- contrast-to-noise ratio (CNR), range ([3]; PC3 tumors, 7T, n=5): 7~11

Compound: CC(C)[C@H](NC(=O)[C@@H](NC(=O)CCOCCOCCNC(=O)CCCc1cn(CC(O)CN2CCN(CC(=O)O)CCN(CC(=O)O)CCN(CC(=O)O)CC2)nn1)[C@@H](C)O)C(=O)N[C@@H](CCCNC(=N)N)C(=O)N[C@H](C(=O)N[C@@H](CO)C(=O)N[C@@H](C)C(=O)N[C@@H](CC(=O)O)C(=O)O)[C@@H](C)O (some centres unmarked) [ZD2-Gd(HP-DO3A)] ({X1-PEG2}-TVRTSAD-OH; C-terminus assumed)
- relative Gd3+ content ([9]; 200-min incubation in PBS with and without Cu2+, Ca2+ or Zn2+): No decrease in Gd^3+ content was observed
- transmetallation / chelate stability ([9]; 24 hours incubation with Cu2+, Ca2+ and Zn2+ in PBS, pH = 7.4): high chelate stability, comparable to its clinical analog ProHance, with no evident transmetallation
- chelation stability in vitro ([9]; summary statement, Fig. 2): high chelate stability against transmetallation; also recorded: same high in vitro and in vivo chelation stability
- signal/contrast enhancement ([6]; LNCaP tumors): significantly lower signal enhancement; also recorded: not evident in slow growing LNCaP tumors; also recorded: low enhancement
- CNR increase ([6]; LNCaP tumors, first 30 min after 0.1 mmol/kg i.v., n=5): 10~60%
- contrast-to-noise ratio (CNR), range ([6]; LNCaP tumors, n=5): 6~9
- CNR in LNCaP relative to PC3 tumors ([6]; LNCaP vs PC3, P < 0.01 for 10 and 20 min, P < 0.001 for 30 min post-injection): more than two times lower
- tumor T1, post-contrast [10]: 2.54 ± 0.13 s
- weak binding site in SPR Scatchard plot [11]: weak binding site
- contrast enhancement in other organs and normal tissues [7]: did not produce significant contrast enhancement
- r1 relaxivity [8]: 4.12 mM⁻¹ s⁻¹
- tumor T1, post-contrast [12]: 1.81 ± 0.07 s
- change in relaxation rate (ΔR1) ([12]; n = 4): highest relaxation rate change in the PC3 tumors among all cases
- tumor differentiation: CNR/enhancement in PC3 vs LNCaP tumors [3]: over two times higher
- CNR increase at 10 min ([3]; PC3 tumors, 10 min post-injection, 0.1 mmol/kg i.v., n=5): over two-fold increase
- contrast-to-noise ratio (CNR), peak ([3]; PC3 tumors, 30 min post-injection, 0.1 mmol/kg i.v., 7T, mean±SEM, n=5): 23.7±1.68
- CNR increase at 30 min ([3]; PC3 tumors, 30 min post-injection, 0.1 mmol/kg i.v., n=5): over five-fold increase
- signal/contrast enhancement ([3]; PC3 tumors): strong signal enhancement within first 10 minutes post-injection
- contrast-to-noise ratio (CNR), range ([3]; PC3 tumors, 7T, n=5): 12~25
- chelation stability in vivo ([13]; summary statement, Fig. 7): same high in vitro and in vivo chelation stability
- renal clearance ([13]; urine, 24 hours post-injection): rapid clearance through renal filtration
- injected dose excreted in urine ([13]; within 24 hours post-injection, 0.1 mmol-Gd/kg tail vein, ICP-OES): over 95%
- T1 relaxivity (r1) [14]: 3.7 mM⁻¹ s⁻¹
- tissue retention / accumulation ([15]; 0.1 mmol-Gd/kg tail vein, ZD2-Gd(HP-DO3A) n = 4, ProHance n = 3): minimal tissue accumulation; also recorded: same low tissue retention as ProHance; also recorded: No significant difference was seen between the two groups; also recorded: minimal body accumulation
- Gd3+ concentration in most organs, including brain, heart, skin [15]: below the detection limit of ICP-OES in most of the organs
- Gd3+ concentration in tumors (ICP-OES) [16]: significantly higher concentration in the PC3 tumors than in the LNCaP tumors and that of ProHance in both the tumors

Reference: article PMC6075728 (Bioconjugate chemistry, 2017)
